One experiment relates to SW-620. Put plainly: Antitumor activity against human SW620 cells after 72 hrs by MTT assay. The conditions noted are these: SW-620, 72 h. In kind it is functional, cell-based. The method, boiled down: (§1)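 Cells from ATCC grown as monolayers in DMEM with 10% FBS, 2 mM L-glutamine, penicillin/streptomycin, 5% CO2, 37 °C. Seeded on day 0 at 1 × 10^4/mL (2 × 10^4/mL for MCF-7). Five 10-fold dilutions (10^-8 to 10^-4 mol/L) added, then 72 h exposure. MTT read at 570 nm; percent growth vs time-zero and untreated controls. IC50 by linear regression; quadruplicates, three experiments.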
A general note: Tetrazolium dyes change colour on reduction, which living cells bring about.

In a further experiment the test system is HEp-2. Put plainly: Antitumor activity against human Hep2 cells after 72 hrs by MTT assay. In kind it is functional, cell-based. Conditions: HEp-2, 72 h. The method, boiled down: as §1
Another experiment has as its system MIA PaCa-2. As to the kind of experiment: Antitumor activity against human MiaPaCa2 cells after 72 hrs by MTT assay. In kind it is functional, cell-based. Conditions: MIA PaCa-2, 72 h. A digest of the protocol: as §1
The test system of another experiment is DNA. Put plainly: Binding affinity to calf thymus DNA by thermal melting temperature assay. In kind it is nucleic-acid assay. The conditions noted are these: Bos taurus. A digest of the protocol:
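ct-DNA (as phosphate concentration) in sodium cacodylate buffer pH 7.0, I = 0.05 mol dm-3. Compound/polynucleotide ratio r = 0.3. Absorbance at 260 nm followed against temperature, ligand absorbance subtracted. Tm taken as transition midpoint by first derivative or tangent method. ΔTm = Tm(complex) − Tm(free DNA), averaged over at least two runs, error ±0.5 °C.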

The subject of another experiment is HeLa. Put plainly: Antitumor activity against human HeLa cells after 72 hrs by MTT assay. In kind it is functional, cell-based. A digest of the protocol: as §1
The subject of a further experiment is MCF7. As to the kind of experiment: Antitumor activity against human MCF7 cells after 72 hrs by MTT assay. The conditions noted are these: MCF7, 72 h. In kind it is functional, cell-based. A digest of the protocol: as §1
Experiment [1] can be described thus: Antiproliferative activity against human […] fibroblast after 72 hrs by MTT assay. In kind it is functional. The method, boiled down: as §1

In ChEMBL document CHEMBL1138229, “Novel cyano- and amidino-substituted derivatives of styryl-2-benzimidazoles and benzimidazo[1,2-a]quinolines. Synthesis, photochemical synthesis, DNA binding, and antitumor evaluation, part 3” (J Med Chem, 2007) one finds IC50 and ΔTm data, which are given here for 23 compounds.

One may read the IC50 as the concentration at which inhibition is half-maximal. As usually defined, the ΔTm is the shift of the melting midpoint relative to a reference. Regarding `c1ccc2c(c1)nc1ccc3ccc(C4=NCCN4)cc3n12`, the IC50 in the experiment on SW-620 is 1.4 µM; in the experiment on HEp-2, 2.4 µM; in the experiment with MIA PaCa-2 it was 5.6 µM; in the experiment on HeLa, 7 µM; with MCF7, 5.3 µM; in experiment [1] it was 7.8 µM. Moreover, the ΔTm with DNA was 3.6 °C.
As to `N=C(NN1CCOCC1)c1ccc2ccc3nc4ccccc4n3c2c1`, the IC50 came to 1.9 µM in the experiment on SW-620; 4.7 µM with HEp-2; 10 µM in the experiment with MIA PaCa-2; 7 µM with HeLa; 6.7 µM with MCF7; 17.7 µM in experiment [1]. For the same compound, the ΔTm in the experiment on DNA turned out to be 3.2 °C.
Consider `N=C(N)c1ccc2nc(/C=C/c3ccccc3)[nH]c2c1`, for which the concentration for half-maximal inhibition (IC50) was 15 µM in the experiment on SW-620; 11 µM in the experiment on HEp-2; more than 100 µM in the experiment with MIA PaCa-2; 2 µM in the experiment with HeLa; 29 µM with MCF7; more than 100 µM in experiment [1]. In addition, the ΔTm with DNA came to 0.7 °C.
`CC(C)NC(=N)c1ccc2nc(/C=C\c3ccccc3)[nH]c2c1`: the IC50 in the experiment on SW-620 is 70 µM; in the experiment on HEp-2 it was 81 µM; in the experiment with MIA PaCa-2 it was 84 µM; in the experiment on HeLa it was 23 µM; in the experiment on MCF7, 33 µM; in experiment [1], more than 100 µM. Also, in the experiment with DNA, the ΔTm is 1.2 °C.
As for `C(=C\c1nc2ccc(C3=NCCN3)cc2[nH]1)/c1ccccc1`, the IC50 was determined as 16 µM in the experiment on SW-620; 16 µM with HEp-2; 19 µM in the experiment on MIA PaCa-2; 4 µM with HeLa; 7 µM in the experiment with MCF7; 21 µM in experiment [1]. Further, in the experiment with DNA, the thermal shift (ΔTm) turned out to be 1.4 °C.
Take `COc1cc([C@@H]2c3cc4c(cc3[C@@H](O[C@@H]3O[C@@H]5CO[C@@H](C)O[C@H]5[C@H](O)[C@H]3O)[C@H]3COC(=O)[C@H]23)OCO4)cc(OC)c1O` [ETOPOSIDE]: the 50% inhibitory concentration (IC50) in the experiment on SW-620 was 20 µM; in the experiment with MIA PaCa-2, 15 µM; in the experiment on HeLa it was 3 µM; in the experiment with MCF7, 50 µM.
`N=C(N)c1ccc2ccc3nc4ccccc4n3c2c1`: the IC50 in the experiment with SW-620 was found to be 2.9 µM; in the experiment on HEp-2, 4 µM; with MIA PaCa-2, 4.5 µM; with HeLa, 4.9 µM; with MCF7, 4 µM; in experiment [1], 6.7 µM. Moreover, the ΔTm in the experiment with DNA stood at 5.2 °C.
With `N=C(N)c1ccc2nc(/C=C\c3ccccc3)[nH]c2c1`, the IC50 in the experiment on SW-620 is 78 µM; in the experiment with HEp-2, not below 100 µM; in the experiment on MIA PaCa-2 it was more than 100 µM; with HeLa, 5.4 µM; with MCF7, 36 µM; in experiment [1], more than 100 µM. Besides, the ΔTm with DNA was -0.5 °C.
For the compound `Clc1ccccc1/C=C/c1nc2ccc(C3=NCCN3)cc2[nH]1`, the IC50 turned out to be 14 µM in the experiment with SW-620; 16 µM with HEp-2; 17 µM with MIA PaCa-2; 4 µM with HeLa; 5 µM with MCF7; 42 µM in experiment [1].
As to `N=C(N)c1ccc2nc3ccc4ccccc4n3c2c1`, the IC50 in the experiment on SW-620 was 17 µM; with HEp-2 it was 13 µM; in the experiment with MIA PaCa-2 it was 13 µM; in the experiment with HeLa, 5 µM; in the experiment with MCF7, 9 µM; in experiment [1] it was 74 µM. The thermal shift (ΔTm) in the experiment with DNA came to 3.6 °C.
`c1ccc2c(c1)ccc1nc3ccccc3n12`: the IC50 came to 23 µM with SW-620; 15 µM in the experiment on HEp-2; 18 µM with MIA PaCa-2; 12 µM in the experiment with HeLa; 16 µM in the experiment on MCF7; 14 µM in experiment [1].
Regarding `Clc1ccccc1/C=C\c1nc2ccc(C3=NCCN3)cc2[nH]1`, the IC50 was 46 µM in the experiment with SW-620; not below 100 µM with HEp-2; 62 µM in the experiment with MIA PaCa-2; 11 µM in the experiment with HeLa; 23 µM in the experiment with MCF7; more than 100 µM in experiment [1].
Regarding `N=C(N)c1ccc2nc(/C=C/c3ccccc3Cl)[nH]c2c1`, the IC50 with SW-620 was more than 100 µM; in the experiment with HEp-2 it was 23 µM; in the experiment with MIA PaCa-2, more than 100 µM; with HeLa, 7.5 µM; in the experiment with MCF7 it was 22 µM; in experiment [1] it was more than 100 µM.
`N=C(NN1CCOCC1)c1ccc2nc(/C=C/c3ccccc3Cl)[nH]c2c1`: the IC50 was found to be 4 µM with SW-620; 10 µM in the experiment with HEp-2; 5 µM in the experiment on MIA PaCa-2; 3 µM in the experiment with HeLa; 4 µM with MCF7; 7 µM in experiment [1].
As for `N=C(NN1CCOCC1)c1ccc2nc(/C=C/c3ccccc3)[nH]c2c1`, the IC50 with SW-620 worked out at 12 µM; with HEp-2 it was 13 µM; in the experiment on MIA PaCa-2 it was 16 µM; in the experiment with HeLa, 6 µM; in the experiment with MCF7, 14 µM; in experiment [1], 20 µM. In addition, in the experiment with DNA, the ΔTm came out at 0.1 °C.
Turning to `N=C(NN1CCOCC1)c1ccc2nc(/C=C\c3ccccc3Cl)[nH]c2c1`, the IC50 in the experiment on SW-620 was 15 µM; in the experiment with HEp-2, 9 µM; in the experiment on MIA PaCa-2, 15 µM; in the experiment with HeLa it was 7 µM; in the experiment with MCF7 it was 14 µM; in experiment [1] it was 21 µM.
Take `CC(C)NC(=N)c1ccc2nc(/C=C/c3ccccc3Cl)[nH]c2c1`: the IC50 in the experiment on SW-620 is 66 µM; with HEp-2, 70 µM; in the experiment on MIA PaCa-2, 48 µM; in the experiment with HeLa, 10 µM; in the experiment on MCF7, 16 µM; in experiment [1], more than 100 µM.
With `CC(C)NC(=N)c1ccc2nc(/C=C\c3ccccc3Cl)[nH]c2c1`, the IC50 is 29 µM with SW-620; 30 µM with HEp-2; 28 µM in the experiment with MIA PaCa-2; 19 µM in the experiment on HeLa; 35 µM in the experiment with MCF7; more than 100 µM in experiment [1].
Turning to `CC(C)NC(=N)c1ccc2ccc3nc4ccccc4n3c2c1`, the IC50 in the experiment with SW-620 was 1.6 µM; in the experiment with HEp-2, 1.6 µM; in the experiment with MIA PaCa-2 it was 8.1 µM; in the experiment with HeLa, 1.7 µM; in the experiment with MCF7 it was 2.2 µM; in experiment [1], 2.7 µM. Also, the ΔTm in the experiment on DNA is 5 °C.
With `N=C(N)c1ccc2nc(/C=C\c3ccccc3Cl)[nH]c2c1`, the IC50 with SW-620 is more than 100 µM; in the experiment on HEp-2, 29 µM; in the experiment with MIA PaCa-2, 85 µM; in the experiment with HeLa it was 20 µM; in the experiment on MCF7 it was 38 µM; in experiment [1], more than 100 µM.
On to `N=C(NN1CCOCC1)c1ccc2nc(/C=C\c3ccccc3)[nH]c2c1`, for which the IC50 with SW-620 was found to be 22 µM; in the experiment with HEp-2, 61 µM; with MIA PaCa-2, 47 µM; with HeLa, 13 µM; with MCF7, 25 µM; in experiment [1] it was 22 µM. Besides, the ΔTm in the experiment with DNA worked out at 1.3 °C.
For `CC(C)NC(=N)c1ccc2nc(/C=C/c3ccccc3)[nH]c2c1`, the half-maximal inhibitory concentration (IC50) in the experiment with SW-620 is more than 100 µM; in the experiment on HEp-2, not below 100 µM; with MIA PaCa-2 it was more than 100 µM; in the experiment on HeLa it was 11 µM; in the experiment on MCF7 it was 9 µM; in experiment [1] it was more than 100 µM. For the same compound, the ΔTm in the experiment with DNA amounted to 1.1 °C.
Take `COc1cccc2c1C(=O)c1c(O)c3c(c(O)c1C2=O)C[C@@](O)(C(=O)CO)C[C@@H]3O[C@H]1C[C@H](N)[C@H](O)[C@H](C)O1` [DOXORUBICIN]: the IC50 in the experiment with SW-620 was 0.02 µM; in the experiment on HEp-2, 0.04 µM; with MIA PaCa-2 it was 0.02 µM; with HeLa, 0.04 µM; in the experiment on MCF7 it was 0.04 µM.
